Screens deposited in PubChem by Broad Institute.
DENV2 CPE rescue: inhibitors of DENV2 cytopathic effect. DENV2-infected cells, cytopathic effect rescue, plate reader. CPE inhibition, % at 9.99 µM. 1.7% of 350,000 active; in the data active = CPE inhibition above about 20%, passing the limit was not always enough; inconclusive = no clear call, values can overlap the other calls; tested in BHK-21 cells;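 note: 0% = median of neutral control wells and 100% = median of positive control wells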
XiGFP reactiv: X-chromosome reactivation activator. XiGFP mouse fibroblasts, % GFP-positive cells imaging, 3 d; cells co-treated with 5-aza-dC sensitizer; scaled so ellipticine positive control = 100%. activation, % at 7.58 µM. 0.055% of 360,000 active. AID 743238;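 active = mean normalized replicate activation at least 10% and every replicate at or above 10%; inconclusive = only one of the two criteria met; inactive = mean below 10% and not all replicates reach 10%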;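 note: 0% = median of on-plate neutral control wells and 100% = ellipticine 6 µM median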
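Material: XiGFP fibroblasts, SV40-immortalized; Buffer or medium: DMEM containing 5-aza-dC; Compound dosing: single point; Times: 3 days compound exposure.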
PglD inh: PglD (C. jejuni) enzyme inhibition. purified PglD enzyme, DTNB colorimetric CoA detection. AID 602405. inhibition, % at 12.5 µM. 0.098% of 360,000 active; in the data active = inhibition above about 16%, passing the limit was not always enough; inconclusive = no clear call, values can overlap the other calls
C2C12 statin: protects C2C12 myotubes from simvastatin toxicity | ATP luminescence, 48 h; scaled: DMSO 0, geranylgeraniol control 100 | rescue of ATP level, % at 7.49 µM | 0.78% of 330,000 active | AID 602340;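 active = mean ATP rescue above about 67%, or every replicate alone reaching that limit, limit read from the data, passing the limit was not always enough; inconclusive = no clear call, values can overlap the other calls; inactive = mean under the limit and some replicate under it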;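 note: myotubes were challenged with 10 µM simvastatin during compound exposure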
FGF22 binding: binders of recombinant human FGF22 by thermal shift; Q9HCT0; SYPRO orange fluorescence; percent of sucrose octasulfate shift, DMSO zero; activity (Tm shift, normalised), % at 9.99 µM; 1.5% of 340,000 active; AID 651658;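 active = mean Tm shift, scaled 0 neutral to 100 positive control, at about 1.3% or above, every replicate too, limit read from the data; inconclusive = no clear call, values can overlap the other calls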
E-selectin induc: E-selectin induction on HUVECs; P16581; HUVEC E-selectin immunofluorescence imaging; normalized: neutral wells 0, TNF-alpha wells 100; activation, % at 7.58 µM; 0.37% of 260,000 active; AID 686992;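 active = mean E-selectin-positive cell signal at least 10% of the positive control, reached in at least 60% of replicates, without over 20% cell loss; inconclusive = no rule given, readout overlaps actives, possibly toxicity-flagged; inactive = the rest, including those meeting only one limit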
Target sequence (P16581 whole entry, looked up): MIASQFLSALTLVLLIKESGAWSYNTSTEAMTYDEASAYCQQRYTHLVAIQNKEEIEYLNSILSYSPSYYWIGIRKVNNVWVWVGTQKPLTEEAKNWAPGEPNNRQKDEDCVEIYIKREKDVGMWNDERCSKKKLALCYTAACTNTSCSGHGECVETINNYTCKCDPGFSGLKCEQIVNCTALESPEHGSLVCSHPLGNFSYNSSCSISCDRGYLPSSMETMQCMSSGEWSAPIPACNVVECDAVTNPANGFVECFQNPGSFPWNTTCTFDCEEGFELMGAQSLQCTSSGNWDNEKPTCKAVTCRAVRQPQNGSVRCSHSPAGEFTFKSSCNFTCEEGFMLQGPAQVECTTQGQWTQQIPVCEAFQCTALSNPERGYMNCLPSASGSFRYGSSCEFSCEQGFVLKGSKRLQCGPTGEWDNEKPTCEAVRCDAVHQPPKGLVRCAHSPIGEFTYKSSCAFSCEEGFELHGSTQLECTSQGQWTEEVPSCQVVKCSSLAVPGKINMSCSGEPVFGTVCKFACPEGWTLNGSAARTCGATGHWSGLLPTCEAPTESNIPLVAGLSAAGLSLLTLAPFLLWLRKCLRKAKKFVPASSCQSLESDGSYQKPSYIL
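System: HUVEC, human umbilical vein endothelial cells; quantity: 3,000 cells/well; buffer or medium: EGM-2 medium, gelatin-coated wells; dosing: single-point compound dose; detection: immunofluorescence imaging; evaluation: % PE-positive cells; benchmarks: TNF-alpha, DMSO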
An asterisk follows results filed as active; ? = inconclusive; . = not tested or not shown. A selection: hits, their analogues and other compounds. The true share with any hit is near 3.3%.

SMILES	DENV2 CPE rescue	XiGFP reactiv	PglD inh	C2C12 statin	FGF22 binding	E-selectin induc
COCC(=O)Nc1ccc2c(c1)C(=O)N(C)[C@H]1CC[C@H](CC(=O)Nc3cn(C)nc3C)O[C@H]1CO2	-3	0	0	14	1	0
CCC1(C)Nc2ccccc2C(=O)N1O (stereo not given)	.	.	2	118*	.	.
CCCNC(=O)N1C[C@@H]2[C@H](c3ccccc31)[C@H](CO)N2C(=O)c1ccccc1	.	0	-1	-2	.	0
CC(C)NC(=O)N(C)C[C@H]1Oc2ccc(NS(=O)(=O)c3ccc(F)cc3)cc2C(=O)N([C@@H](C)CO)C[C@@H]1C	-5	0	6	24	0	0
C[C@@H]1CN([C@@H](C)CO)C(=O)c2cc(NC(=O)C3CCCCC3)ccc2O[C@@H](C)CCCCO[C@H]1CN(C)S(C)(=O)=O	.	-1	.	3	.	0
C[C@@H]1CN([C@H](C)CO)C(=O)c2cccc(NC(=O)Nc3ccc(F)cc3)c2O[C@H]1CN(C)Cc1ccc(C(=O)Nc2ccccc2N)cc1	0	1	.	.	0	-1
Cc1ccc(OCc2ccc(Br)cc2)c([N+](=O)[O-])n1	-10	0	.	.	45*	.
COc1ccc2c3c([nH]c2c1)[C@H](CO)N(C(=O)c1cccnc1)CC31CCN(C(=O)c2cccnc2)CC1	10	0	.	.	0	1
C[C@@H]1CCCCO[C@H](CN(C)S(=O)(=O)c2ccc(Cl)cc2)[C@H](C)CN([C@@H](C)CO)C(=O)c2cc(NC(=O)Nc3ccc4c(c3)OCO4)ccc2O1	34*	0	0	.	0	0
CCOC(=O)N1CCN=C1SCc1ccc(Cl)c(Cl)c1	3	0	-3	3	0	119*
COc1ccc(S(=O)(=O)Nc2cccc3c2O[C@H](CN(C)C)[C@H](C)CN([C@@H](C)CO)C3=O)cc1	-13	-1	-4	13	0	.
CSc1ccccc1NC(=O)CO/N=C(\C)c1cc2ccccc2o1	0	0	-1	.	0	.
C[C@H](CO)N1C[C@H](C)[C@@H](CN(C)C(=O)c2ccccc2)Oc2cc(C3=CCCC3)ccc2S1(=O)=O	5	-1	-2	-54	0	-1
C[C@@H]1CCCCO[C@@H](CN(C)Cc2ccccc2)[C@H](C)CN([C@H](C)CO)C(=O)c2cc(NC(=O)c3ccccc3)ccc2O1	24*	0	-1	.	0	.
Cc1noc(C)c1S(=O)(=O)Nc1ccc2c(c1)CC(=O)N([C@@H](C)CO)C[C@@H](C)[C@H](CN(C)Cc1ccc(C(=O)Nc3ccccc3N)cc1)O2	-1	-1	-3	-35	-1	.
CC(=O)N[C@H]1CC[C@@H](CC(=O)NCC2CCCCC2)O[C@H]1CO	-5	0	2	-6	0	-1
O=C(NCC1CCCO1)c1ccccc1OCc1ccc(Cl)cc1 (stereo not given)	65*	0	4	-7	.	2
CN(C)/C=C1\N=C(c2ccc(Cl)cc2Cl)OC1=O	.	.	0	0	.	.
Cc1noc(C)c1NC(=O)Nc1ccc2c(c1)C(=O)N(C)[C@H]1CC[C@@H](CC(=O)N[C@@H]3CCN(Cc4ccccc4)C3)O[C@H]1CO2	-2	0	0	-11	0	0
O=C(CCNS(=O)(=O)c1ccccc1C(F)(F)F)N1CCN(C(c2ccccc2)c2ccccc2)CC1	92*	0	-6	44	0	0
COc1cccc2c1C(=O)c1c(O)c3c(c(O)c1C2=O)C[C@@](O)(C(=O)CO)C[C@@H]3O[C@H]1C[C@H](N)[C@H](O)[C@H](C)O1	-2	3	3	-144	0	58*
N#C/C(=C\c1cccs1)C(=O)c1ccccc1Cl	78*	0	.	.	0	0
CO[C@@H]1CN(C)C(=O)c2ccc(NC(=O)C3CCCC3)cc2OC[C@H](C)N(CCC(F)(F)F)C[C@H]1C	11	0	-1	7	0	1
